{
  "source": "ChEMBL document CHEMBL1123436",
  "about": "“Comparative toxicities and analgesic activities of three monomethylated analogues of acetaminophen” (J Med Chem, 1986)",
  "key": {"Mus musculus [1]": {"test_system": "Mus musculus", "experiment": "(§1) Hepatotoxicity in Swiss-Webster Mice Caused by compound at 1000 mg/kg (i.p.) (phenobarbital pretreated animals)dose", "assay_type": "functional, organism-based", "parameters": "dose 1000 mg/kg", "method_in_brief": "(§2)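 Male Swiss-Webster mice (20 g), groups of 10. Sodium phenobarbital (80 mg/kg ip) was given 72, 60, 48 and 24 h before drug, then drug ip in saline. At 24 h: survivors counted, plasma ALT measured, and H&E liver sections scored for necrosis in survivors. Values are means ± SE.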"}, "Mus musculus [2]": {"test_system": "Mus musculus", "experiment": "Hepatotoxicity in Swiss-Webster Mice Caused by compound at 1000 mg/kg (i.p.) (cobaltous chloride pretreated animals)dose", "assay_type": "functional, organism-based", "parameters": "dose 1000 mg/kg", "method_in_brief": "(§3)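 Male Swiss-Webster mice (20 g), groups of 10. Cobaltous chloride (30 mg/kg ip) was given 48, 36, 24 and 12 h before drug, then drug ip in saline. At 24 h: survivors counted, plasma ALT measured, and H&E liver sections scored for necrosis in survivors. Values are means ± SE.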"}, "Mus musculus [3]": {"test_system": "Mus musculus", "experiment": "(§4) Hepatotoxicity in Swiss-Webster Mice Caused by compound at 1000 mg/kg (i.p.) dose", "assay_type": "functional, organism-based", "parameters": "dose 1000 mg/kg", "method_in_brief": "(§5)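 Male Swiss-Webster mice (20 g), groups of 10, were given a single ip dose of drug in saline with no pretreatment. Survivors were decapitated at 24 h and counted. Plasma ALT was measured, and liver sections (formalin-fixed, paraffin, H&E) were scored for necrosis severity in survivors. Values are means ± SE.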"}, "Mus musculus [4]": {"test_system": "Mus musculus", "experiment": "(§6) Hepatotoxicity in Swiss-Webster Mice Caused by compound at 1000 mg/kg (i.p.) (pipernonyl butoxide pretreated animals)dose", "assay_type": "functional, organism-based", "parameters": "dose 1000 mg/kg", "method_in_brief": "(§7)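 Male Swiss-Webster mice (20 g), groups of 10. Piperonyl butoxide (neat, single 1360 mg/kg ip dose) was given 30 min before drug, then drug ip in saline. At 24 h: survivors counted, plasma ALT measured, and H&E liver sections scored for necrosis in survivors. Values are means ± SE.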"}, "Mus musculus [5]": {"test_system": "Mus musculus", "experiment": "(§8) Hepatotoxicity in Swiss-Webster Mice Caused by compound at 750 mg/kg (i.p.) dose", "assay_type": "functional", "conditions": "route intraperitoneal", "method_in_brief": "as §5"}, "[6]": {"experiment": "Hepatotoxicity in Swiss-Webster Mice Caused by compound at 1000 mg/kg (i.p.) (phenobarbital pretreated animals)dose; 5/10", "assay_type": "functional, Mus musculus", "conditions": "route intraperitoneal", "method_in_brief": "as §2"}, "Mus musculus [7]": {"test_system": "Mus musculus", "experiment": "Hepatotoxicity in Swiss-Webster Mice Caused by compound at 1000 mg/kg (i.p.) dose; 8/10", "assay_type": "functional", "conditions": "route intraperitoneal", "method_in_brief": "as §5"}, "[8]": {"experiment": "Hepatotoxicity in Swiss-Webster Mice Caused by compound at 1000 mg/kg (i.p.) (cobaltous chloride pretreated animals)dose; 9/10", "assay_type": "functional, Mus musculus", "conditions": "route intraperitoneal", "method_in_brief": "as §3"}, "Mus musculus [9]": {"test_system": "Mus musculus", "experiment": "Hepatotoxicity in Swiss-Webster Mice Caused by compound at 1000 mg/kg (i.p.) (pipernonyl butoxide pretreated animals)dose; 10/10", "assay_type": "functional", "conditions": "route intraperitoneal", "method_in_brief": "as §7"}, "Mus musculus [10]": {"test_system": "Mus musculus", "experiment": "Hepatotoxicity in Swiss-Webster Mice Caused by compound at 750 mg/kg (i.p.) dose; 10/10", "assay_type": "functional", "conditions": "route intraperitoneal", "method_in_brief": "as §5"}, "Mus musculus [11]": {"test_system": "Mus musculus", "experiment": "as §8", "assay_type": "functional, organism-based", "parameters": "dose 750 mg/kg", "method_in_brief": "as §5"}, "Mus musculus [12]": {"test_system": "Mus musculus", "experiment": "as §4", "assay_type": "functional", "conditions": "route intraperitoneal", "method_in_brief": "as §5"}, "[13]": {"experiment": "as §1", "assay_type": "functional, Mus musculus", "conditions": "route intraperitoneal", "method_in_brief": "as §2"}, "Mus musculus [14]": {"test_system": "Mus musculus", "experiment": "as §6", "assay_type": "functional", "conditions": "route intraperitoneal", "method_in_brief": "as §7"}, "Mus musculus [15]": {"organism": "Mus musculus", "experiment": "Analgesic activity determined in mice using the Bradykinin-induced Writhing test", "assay_type": "functional", "method_in_brief": "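Male CD1 mice (15–20 g), test drug given orally 15 min before bradykinin ip (4 μg in 0.2 mL sterile water), then a second bradykinin injection (0.2 μg/0.1 mL) 15 min later. Writhing was scored over the next 10 min, with control groups of 10 mice. ED50 was derived by log-probit analysis from at least five doses, with 95% limits.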"}},
  "data": [
    {"smiles": "CC(=O)Nc1ccc(O)cc1C", "values": [
      {"measurement": "Plasma ALT at 24 h", "setting": "Mus musculus [1]", "result": 3920, "unit": "mU ml-1"},
      {"measurement": "Plasma ALT at 24 h", "setting": "Mus musculus [2]", "result": 40, "unit": "mU ml-1"},
      {"measurement": "Plasma ALT at 24 h", "setting": "Mus musculus [3]", "result": 2110, "unit": "mU ml-1"},
      {"measurement": "Plasma ALT at 24 h", "setting": "Mus musculus [4]", "result": 75, "unit": "mU ml-1"},
      {"measurement": "Hepatic necrosis in survivors", "setting": "Mus musculus [5]", "result": 0.8},
      {"measurement": "Survivors at 24 h", "setting": "[6]", "result": 5},
      {"measurement": "Survivors at 24 h", "setting": "Mus musculus [7]", "result": 8},
      {"measurement": "Survivors at 24 h", "setting": "[8]", "result": 9},
      {"measurement": "Survivors at 24 h", "setting": "Mus musculus [9]", "result": 10},
      {"measurement": "Survivors at 24 h", "setting": "Mus musculus [10]", "result": 10},
      {"measurement": "Plasma ALT at 24 h", "setting": "Mus musculus [11]", "result": 690, "unit": "mU ml-1"},
      {"measurement": "Hepatic necrosis in survivors", "setting": "Mus musculus [12]", "result": 1.75},
      {"measurement": "Hepatic necrosis in survivors", "setting": "[13]", "result": 3.4},
      {"measurement": "Hepatic necrosis in survivors", "setting": "Mus musculus [14]", "result": 0},
      {"measurement": "ED50", "setting": "Mus musculus [15]", "result": 177, "unit": "mg/kg"}
    ]}
  ]
}
